# From ChEMBL document CHEMBL3045357, “DNA adducts as biomarkers for oxidative and genotoxic stress from pesticides in crop plants” (J Agric Food Chem, 2008)
# How the values were obtained:
# Type in all cases: organism-based
# Conditions in all cases: in vivo, other, 336 h
# Vitis vinifera [1] = assay: Genotoxicity in Vitis vinifera exposed to compound through spray 4 times over 2 weeks assessed as relative adduct level A2 measured per 10^9 nucleotides using HX-dG internal standard using [32P]labeling based autoradiography relative to untreated control
# Summary of the method: (§1)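 Plants (2–6 weeks grown), groups of 2–4, sprayed 4 times over 2 weeks with formulations diluted per label (chlorothalonil 1:256, carbaryl 1:64 in water); controls water-sprayed. DNA from 1 g leaf via DNeasy Maxi kit. 10 µg DNA digested with micrococcal nuclease/spleen phosphodiesterase (4 h, 37 °C), NP1-enriched (45 min, 37 °C), labelled with [γ-32P]ATP/T4 kinase (45 min, 37 °C).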
# Glycine max [2] = assay: Genotoxicity in Glycine max (soybean) exposed to compound through spray 4 times over 2 weeks assessed as relative adduct level A2 measured per 10^9 nucleotides using HX-dG internal standard using [32P]labeling based autoradiography relative to untreated control; summary of the method: as §1
# Glycine max [3] = assay: Genotoxicity in Glycine max (soybean) exposed to compound through spray 4 times over 2 weeks assessed as relative adduct level A3 measured per 10^9 nucleotides using HX-dG internal standard using [32P]labeling based autoradiography relative to untreated control; summary of the method: as §1
# Cucurbita pepo [4] = assay: Genotoxicity in Cucurbita pepo (pumpkin) exposed to compound through spray 4 times over 2 weeks assessed as relative adduct level A5 measured per 10^9 nucleotides using HX-dG internal standard using [32P]labeling based autoradiography relative to untreated control; summary of the method: as §1
# Cucurbita pepo [5] = assay: Genotoxicity in Cucurbita pepo (pumpkin) exposed to compound through spray 4 times over 2 weeks assessed as relative adduct level A6 measured per 10^9 nucleotides using [32P]labeling based autoradiography relative to untreated control; summary of the method: as §1
# Cucurbita pepo [6] = assay: Genotoxicity in Cucurbita pepo (pumpkin) exposed to compound through spray 4 times over 2 weeks assessed as relative adduct level A1 measured per 10^9 nucleotides using HX-dG internal standard using [32P]labeling based autoradiography relative to untreated control; summary of the method: as §1
# Vitis vinifera [7] = assay: Genotoxicity in Vitis vinifera exposed to compound through spray 4 times over 2 weeks assessed as relative adduct level A3 measured per 10^9 nucleotides using [32P]labeling based autoradiography relative to untreated control
# Summary of the method: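 Plants grown 2-6 weeks, groups of 2-4 sprayed four times over 2 weeks with label-rate formulations; water-sprayed controls. Leaf DNA kit-extracted. 10 µg DNA digested with micrococcal nuclease/spleen phosphodiesterase 4 h at 37 °C. NP1-enriched, then labeled with [γ-32P]ATP/T4 kinase 45 min at 37 °C. 2D PEI-cellulose TLC, imager readout. Samples spiked with 50 fmol HX-dG standard.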
# Vitis vinifera [8] = assay: Genotoxicity in Vitis vinifera exposed to compound through spray 4 times over 2 weeks assessed as relative adduct level A3 measured per 10^9 nucleotides using HX-dG internal standard using [32P]labeling based autoradiography relative to untreated control; summary of the method: as §1
# Phaseolus vulgaris [9] = assay: Genotoxicity in Phaseolus vulgaris (bush beans) exposed to compound through spray 4 times over 2 weeks assessed as relative adduct level A1 measured per 10^9 nucleotides using HX-dG internal standard using [32P]labeling based autoradiography relative to untreated control; summary of the method: as §1
# Glycine max [10] = assay: Genotoxicity in Glycine max (soybean) exposed to compound through spray 4 times over 2 weeks assessed as HNE-dG adducts using [32P]labeling based autoradiography (reference value: 34 cpm); summary of the method: as §1
# Glycine max [11] = assay: Genotoxicity in Glycine max (soybean) exposed to compound through spray 4 times over 2 weeks assessed as relative adduct level A6 measured per 10^9 nucleotides using [32P]labeling based autoradiography relative to untreated control; summary of the method: as §1
# Cucurbita pepo [12] = assay: Genotoxicity in Cucurbita pepo (pumpkin) exposed to compound through spray 4 times over 2 weeks assessed as relative adduct level A4 measured per 10^9 nucleotides using [32P]labeling based autoradiography relative to untreated control; summary of the method: as §1
# Glycine max [13] = assay: Genotoxicity in Glycine max (soybean) exposed to compound through spray 4 times over 2 weeks assessed as relative adduct level A4 measured per 10^9 nucleotides using HX-dG internal standard using [32P]labeling based autoradiography relative to untreated control; summary of the method: as §1
# Cucurbita pepo [14] = assay: Genotoxicity in Cucurbita pepo (pumpkin) exposed to compound through spray 4 times over 2 weeks assessed as relative adduct level A3 measured per 10^9 nucleotides using [32P]labeling based autoradiography relative to untreated control; summary of the method: as §1
# Cucumis sativus [15] = assay: Genotoxicity in Cucumis sativus (cucumber) exposed to compound through spray 4 times over 2 weeks assessed as relative adduct level A3 measured per 10^9 nucleotides using [32P]labeling based autoradiography relative to untreated control; summary of the method: as §1
# Phaseolus vulgaris [16] = assay: Genotoxicity in Phaseolus vulgaris (bush beans) exposed to compound through spray 4 times over 2 weeks assessed as relative adduct level A4 measured per 10^9 nucleotides using HX-dG internal standard using [32P]labeling based autoradiography relative to untreated control; summary of the method: as §1
# Glycine max [17] = assay: Genotoxicity in Glycine max (soybean) exposed to compound through spray 4 times over 2 weeks assessed as relative adduct level A2 measured per 10^9 nucleotides using [32P]labeling based autoradiography relative to untreated control; summary of the method: as §1
# Cucurbita pepo [18] = assay: Genotoxicity in Cucurbita pepo (pumpkin) exposed to compound through spray 4 times over 2 weeks assessed as relative adduct level A1 measured per 10^9 nucleotides using [32P]labeling based autoradiography relative to untreated control; summary of the method: as §1
# Glycine max [19] = assay: Genotoxicity in Glycine max (soybean) exposed to compound through spray 4 times over 2 weeks assessed as relative adduct level A4 measured per 10^9 nucleotides using [32P]labeling based autoradiography relative to untreated control; summary of the method: as §1
# Glycine max [20] = assay: Genotoxicity in Glycine max (soybean) exposed to compound through spray 4 times over 2 weeks assessed as relative adduct level A1 measured per 10^9 nucleotides using [32P]labeling based autoradiography relative to untreated control; summary of the method: as §1
# Cucumis sativus [21] = assay: Genotoxicity in Cucumis sativus (cucumber) exposed to compound through spray 4 times over 2 weeks assessed as relative adduct level A2 measured per 10^9 nucleotides using [32P]labeling based autoradiography relative to untreated control; summary of the method: as §1
# Cucurbita pepo [22] = assay: Genotoxicity in Cucurbita pepo (pumpkin) exposed to compound through spray 4 times over 2 weeks assessed as relative adduct level A2 measured per 10^9 nucleotides using HX-dG internal standard using [32P]labeling based autoradiography relative to untreated control; summary of the method: as §1
# Phaseolus vulgaris [23] = assay: Genotoxicity in Phaseolus vulgaris (bush beans) exposed to compound through spray 4 times over 2 weeks assessed as relative adduct level A1 measured per 10^9 nucleotides using [32P]labeling based autoradiography relative to untreated control; summary of the method: as §1
# Cucurbita pepo [24] = assay: Genotoxicity in Cucurbita pepo (pumpkin) exposed to compound through spray 4 times over 2 weeks assessed as relative adduct level A2 measured per 10^9 nucleotides using [32P]labeling based autoradiography relative to untreated control; summary of the method: as §1
# Phaseolus vulgaris [25] = assay: Genotoxicity in Phaseolus vulgaris (bush beans) exposed to compound through spray 4 times over 2 weeks assessed as relative adduct level A6 measured per 10^9 nucleotides using HX-dG internal standard using [32P]labeling based autoradiography relative to untreated control; summary of the method: as §1
smiles,measurement,setting,value
N#Cc1c(Cl)c(Cl)c(Cl)c(C#N)c1Cl [CHLOROTHALONIL],Activity,Vitis vinifera [1],4015 cpm
same,Activity,Glycine max [2],8753 cpm
same,Activity,Glycine max [3],6932 cpm
same,Activity,Cucurbita pepo [4],3195 cpm
same,Activity,Cucurbita pepo [5],1409
same,Activity,Cucurbita pepo [6],3731 cpm
same,Activity,Vitis vinifera [7],155
same,Activity,Vitis vinifera [8],9447 cpm
same,Activity,Phaseolus vulgaris [9],5901 cpm
same,Activity,Glycine max [10],8163 cpm
same,Activity,Glycine max [11],324
same,Activity,Cucurbita pepo [12],13
same,Activity,Glycine max [13],6823 cpm
same,Activity,Cucurbita pepo [14],60
same,Activity,Cucumis sativus [15],229
same,Activity,Phaseolus vulgaris [16],2814 cpm
same,Activity,Glycine max [17],172
same,Activity,Cucurbita pepo [18],73
same,Activity,Glycine max [19],134
same,Activity,Glycine max [20],797
same,Activity,Cucumis sativus [21],268
same,Activity,Cucurbita pepo [22],1323 cpm
same,Activity,Phaseolus vulgaris [23],169
same,Activity,Cucurbita pepo [24],26
same,Activity,Phaseolus vulgaris [25],6051 cpm
